# Screens from PubChem BioAssay.
# The list is not random: actives were taken first. Their share in the collection is about 3.2%.
# Cneo AK release – Cryptococcus neoformans lysis via adenylate kinase release | C. neoformans lysis, adenylate kinase release luminescence, 4 h; normalised: neutral wells 0, clomiphene wells 100 | lysis activity, % at 15 µM | AID 651654 | 360,000 tested, 0.2% active;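 active means mean lysis activity across replicates of at least 80%, whatever share of replicates individually reach that level; inactive means mean lysis activity below 80%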
#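 Assay system: Cryptococcus neoformans yeast cells / Dosing: single-point compound dose / Timing: 4 h at 37 °C static, read 1 h later / Measured by: luminescence of released adenylate kinase using an AK detection reagent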
# AF4-AF9 inh – inhibitors of human MLL-AF4/AF9 interaction; inhibition, % at 10 µM; 350,000 tested, 0.47% active; AlphaScreen, biotin-AF4 peptide binding to FLAG-AF9; P42568;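 active means every replicate reaching a set inhibition limit, whatever the replicate mean, cut at about 25% in these data; inconclusive means mean inhibition reaches that limit but some replicates miss it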;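 further: 0% = plate neutral control median and 100% = total signal loss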
# Target sequence (P42568 whole entry, looked up): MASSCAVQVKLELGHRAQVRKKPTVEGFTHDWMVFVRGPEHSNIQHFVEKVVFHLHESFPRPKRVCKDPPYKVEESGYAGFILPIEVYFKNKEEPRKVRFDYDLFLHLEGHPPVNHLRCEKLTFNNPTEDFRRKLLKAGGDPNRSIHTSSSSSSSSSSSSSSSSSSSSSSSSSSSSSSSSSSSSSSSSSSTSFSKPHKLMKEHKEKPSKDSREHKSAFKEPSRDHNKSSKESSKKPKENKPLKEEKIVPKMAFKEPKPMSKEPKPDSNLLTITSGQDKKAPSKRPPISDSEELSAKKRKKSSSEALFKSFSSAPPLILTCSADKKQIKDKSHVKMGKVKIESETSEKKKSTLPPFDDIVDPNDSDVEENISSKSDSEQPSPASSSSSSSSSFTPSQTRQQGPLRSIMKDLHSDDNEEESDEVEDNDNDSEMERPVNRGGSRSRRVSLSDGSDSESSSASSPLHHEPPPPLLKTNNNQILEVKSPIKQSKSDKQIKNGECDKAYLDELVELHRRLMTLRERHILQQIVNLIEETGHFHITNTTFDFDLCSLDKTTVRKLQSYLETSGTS
# PfHsp90 yeast 2 – reduces growth (ATP signal) of yeast expressing P. falciparum Hsp90 | S. cerevisiae expressing PfHsp90, BacTiter-Glo ATP, 48 h; yeast lacking PDR1 and PDR3 efflux regulators | inhibition, % at 9.4 µM | 310,000 tested, 0.32% active | AID 504621;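 active means every replicate shows inhibition above about 80%, whatever the replicate mean, limit read from the data; inconclusive means mean inhibition reaches the set limit but some replicate falls short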;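 further: 0% = DMSO neutral controls and 100% = 20 µM radicicol positive controls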
# Ecoli rRNA inh – selective bacterial rRNA inhibition in E. coli. E. coli WT GFP vs humanized-ribosome RFP mutants, fluorescence, 24 h; active compounds read low; DMSO median 0, no signal -100. GFP signal change (wild-type ribosome), % (no concentration beside the values). 350,000 tested, 1.6% active. AID 720706;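 active means significant combined selectivity score with lowered wild-type GFP, culture density cut under 30%, mutant RFP and density less affected; inactive means any of these conditions unmet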
# DENV2 CPE – inhibitors of DENV2 cytopathic effect. AID 651640. CPE inhibition, % at 9.99 µM. DENV2-infected cells, cytopathic effect rescue, plate reader. 350,000 tested, 1.7% active; in the data active means CPE inhibition above about 20%, passing the limit was not always enough; inconclusive means no clear call, values can overlap the other calls; tested in BHK-21 cells;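 further: 0% = median of neutral control wells and 100% = median of positive control wells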
# S100A4 inh HTS – S100A4-myosin IIA interaction inhibition; S100A4/TAMRA-MyoIIA peptide fluorescence polarization; inhibition, % at 10.7 µM; 360,000 tested, 0.14% active; P26447;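 active means mean inhibition of at least 70% across replicates, with every replicate also reaching that level; inconclusive means mean inhibition reaches 70% but some replicates fall short; inactive means mean inhibition below 70%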
# Target sequence (P26447 whole entry, looked up): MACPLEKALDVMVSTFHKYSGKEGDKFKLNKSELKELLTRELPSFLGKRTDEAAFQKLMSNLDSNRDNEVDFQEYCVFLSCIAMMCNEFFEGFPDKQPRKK
#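 Test system: S100A4 monomer protein; Medium: HEPES pH 7.2 with CaCl2, KCl, NaCl, DTT, Triton; Probe or stimulus: TAMRA-labelled myosin IIA heavy-chain peptide probe, 5 nM; Doses: one dose per compound; Times: polarization read 5 min after assay mix addition, stable 5–60 min; Benchmarks: neutral control DMSO, positive control TFP.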
# Active calls of the source: *; ? = inconclusive; / = not tested or not shown; + = active, no number.
SMILES,Cneo AK release,AF4-AF9 inh,PfHsp90 yeast 2,Ecoli rRNA inh,DENV2 CPE,S100A4 inh HTS
O=C(C1CCCC1)N1CC2(C1)[C@@H](c1ccccc1)[C@@H](CO)N2CCC(F)(F)F,/,0,/,0,0,7
O=C(Nc1cccc(S(=O)(=O)N2CCOCC2)c1)c1cc2ccccc2o1,-11,-20,10,-17,10,0
O=C(CS(=O)c1ccccc1[N+](=O)[O-])Oc1ccc(Br)cc1 (configuration not stated),/,-2,10,17,-1,2
CC(=O)N1CCCCN2[C@@H](CO)[C@H](c3ccc(C#Cc4ccccc4F)cc3)[C@@H]2C1,1,2,/,0,23*,-9
CCn1cc(/C=C(\NC(=O)c2cc(OC)c(OC)c(OC)c2)C(=O)NCCCN2CCOCC2)c2ccccc21,/,25*,13,5,-1,-1
N#Cc1ccc(-c2ccc([C@@H]3[C@@H](CO)N4C(=O)CN(C(=O)C5CC5)C[C@H]34)cc2)cc1,/,2,/,-1,-7,83*
O=C1CN(Cc2ccc(F)cc2)C[C@H]2[C@@H](c3ccc(-c4cccnc4)cc3)[C@H](CO)N12,/,-1,/,1,24*,2
CO[C@H]1CN(C)C(=O)c2ccc(NC(=O)c3ccccc3)cc2OC[C@H](C)N(C(=O)C2CC2)C[C@@H]1C,/,-2,/,-5,16,10
Oc1ccc(Nc2nc(-c3cccnc3)cs2)cc1,-4,/,14,/,/,/
C[C@@H]1CN([C@@H](C)CO)C(=O)Cc2cc(NC(=O)CCCN(C)C)ccc2O[C@H]1CN(C)Cc1ccc(C(=O)Nc2ccccc2N)cc1,/,31*,/,4,8,6
C[C@H](CO)N1C[C@H](C)[C@H](CN(C)S(=O)(=O)c2ccc3c(c2)OCCCO3)OCc2cnnn2CCCC1=O,0,5,/,-6,?,-3
COc1cc(/C=C(/C#N)C(=O)NCc2ccccc2)cc(OC)c1OC,17,3,-27,-16,67*,-4
COc1ccc([Si](C)(C)[C@@H]2[C@@H](CCO)O[C@]3(C(=O)N(Cc4ccc(NC(C)=O)cc4)c4ccccc43)[C@H]2C)cc1,55,3,/,/,20*,11
O=c1[nH]c2ccccc2cc1CN(Cc1cccnc1)S(=O)(=O)c1ccc([N+](=O)[O-])cc1,0,0,2,-21*,0,-3
O=C(CSc1cccc2cccnc12)N/N=C/c1ccc(O)cc1,-2,19,12,-14*,8,-3
CC(=O)Nc1cncc(-c2ccccc2C(C)=O)n1,-1,-2,/,-52,-6,-5
O=C(Nc1ccccc1N1CCCC1)C1CC(=O)N(Cc2ccccc2)C1 (configuration not stated),1,-2,-7,-7,9,0
COCC#Cc1cnc2c(c1)C(=O)N([C@@H](C)CO)C[C@H](C)[C@H](CN(C)C(=O)Nc1ccc(OC)cc1)O2,109*,-4,/,3,-17,-6
CN1C(=O)c2cc(NC(=O)C3CCCC3)ccc2OC[C@H]2O[C@H](CC(=O)NCCc3ccncc3)CC[C@H]21,/,3,/,5,166*,-15
NCC[C@H]1CC[C@H](NC(=O)C2CCCCC2)[C@H](CO)O1,4,2,/,0,7,1
CCCCCC(=O)N(O)C1CC(=O)N(c2ccccc2)C1=O (configuration not stated),/,/,105*,/,/,/
C[C@@H]1CN([C@H](C)CO)C(=O)c2cccc(NC(=O)C3CC3)c2O[C@@H]1CN(C)Cc1ccc(C(=O)O)cc1,-16,1,/,5,11,0
N#CC1=C(Nc2ccccc2Cl)SC(c2ccccc2O)NC1=O (configuration not stated),-1,1,0,-27*,13,0
O=C(NCCc1ccccc1)c1ccc2c(c1)S(=O)(=O)c1cc(Cl)ccc1C2=O,-1,-3,1,-10,-5,-1
CNC(=O)C[C@H]1CC[C@@H]2[C@H](COC[C@H](O)CN2S(=O)(=O)c2ccc(Oc3ccccc3)cc2)O1,4,1,/,2,1,3
SMILES,Cneo AK release,AF4-AF9 inh,PfHsp90 yeast 2,Ecoli rRNA inh,DENV2 CPE,S100A4 inh HTS
C[C@H](NC(=O)C[C@@H]1C=C[C@H](NC(=O)C2CC2)[C@H](CO)O1)c1ccccc1,-4,2,/,-1,4,-4
C/C(=N\Nc1nc2ccccc2s1)c1ccc(Br)s1,/,4,115*,/,-5,6
C[C@@H]1CN([C@@H](C)CO)S(=O)(=O)c2ccc(-c3ccccc3)cc2O[C@H]1CN(C)C(=O)C1CCCCC1,112*,4,/,-11,-17,10
CC(C)(C)c1cccc(C2(O)C(=O)c3ccccc3C2=O)c1O,/,0,-1,-38*,0,0
O=C(Nc1ccc(-c2csc(Nc3cccc(C(F)(F)F)c3)n2)cc1)c1ccccc1,-3,1,-3,1,-7,10
COc1ccccc1NS(=O)(=O)c1cc([N+](=O)[O-])ccc1N/N=C/c1c[nH]c2ccccc12,0,/,/,/,/,/
C[C@H](CO)N1C[C@H](C)[C@@H](CN(C)S(=O)(=O)c2ccccc2)OCCCC[C@H](C)Oc2ccc(NC(=O)Nc3ccc4c(c3)OCO4)cc2C1=O,-2,2,/,-3,29*,-9
CCCNC(=O)C[C@@H]1CC[C@H]2[C@H](COc3ccc(NC(=O)c4cscn4)cc3C(=O)N2C)O1,/,-3,/,-1,/,/
COc1ccc(C(=O)C2CCN(CC(=O)Nc3cc(C)cc(C)c3)CC2)cc1,9,-2,25,-31,3,4
CC(=NNC(=S)Nc1ccccc1Cl)c1ccccn1,/,5,99*,-12,-4,0
Cc1ccc(NC(=O)NC2CCCc3ccccc32)cc1 (configuration not stated),-2,-1,33,2,-4,-3
COCC(=O)Nc1ccc2c(c1)[C@@H]1C[C@H](CC(=O)N[C@@H](C)c3ccccc3)O[C@@H](CO)[C@@H]1O2,2,3,/,2,10,-3
CCOc1ccccc1NC(=S)NNS(=O)(=O)c1c(C)cc(C)cc1C,/,6,1,-16*,4,-2
COc1cccc(S(=O)(=O)N2CCCCN3[C@H](C2)[C@@H](c2ccc(C#CCC(C)C)cc2)[C@@H]3CO)c1,-1,-3,/,-2,-24,-3
O=C(C[C@@H]1C[C@@H]2c3cc(NC(=O)c4ccc5c(c4)OCO5)ccc3O[C@@H]2[C@H](CO)O1)NCc1cccc(F)c1,-6,-7,/,4,7,-37
Cc1ccccc1Nc1nc(N)nc(COC(=O)c2cccc(S(=O)(=O)N(C)C)c2)n1,2,-77,-18,-17*,-1,-2
COc1cccc(-c2ccc([C@H]3[C@@H](CO)N4C(=O)CN(C(=O)NC(C)C)C[C@@H]34)cc2)c1,/,0,/,-1,4,10
